How the values were obtained:
Rattus norvegicus = organism: Rattus norvegicus; assay: Metabolic stability expressed as the remaining ratio of compound in rat microsomes after incubation in a shaking water bath for 1 hour; format: functional
Procedure, shortened: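 Compound incubated with rat microsomes for 60 min at 37 °C in a shaking water bath. Stability is reported as the remaining ratio, the percentage of parent compound left.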

[1] = molecular target: Substance-P receptor (Cavia porcellus) (UniProt P30547); assay: Antagonist activity against tachykinin receptor 1 activity in guinea pig ileum in vitro; format: functional, tissue-based
Chain of Substance-P receptor (Cavia porcellus) (P30547 whole entry): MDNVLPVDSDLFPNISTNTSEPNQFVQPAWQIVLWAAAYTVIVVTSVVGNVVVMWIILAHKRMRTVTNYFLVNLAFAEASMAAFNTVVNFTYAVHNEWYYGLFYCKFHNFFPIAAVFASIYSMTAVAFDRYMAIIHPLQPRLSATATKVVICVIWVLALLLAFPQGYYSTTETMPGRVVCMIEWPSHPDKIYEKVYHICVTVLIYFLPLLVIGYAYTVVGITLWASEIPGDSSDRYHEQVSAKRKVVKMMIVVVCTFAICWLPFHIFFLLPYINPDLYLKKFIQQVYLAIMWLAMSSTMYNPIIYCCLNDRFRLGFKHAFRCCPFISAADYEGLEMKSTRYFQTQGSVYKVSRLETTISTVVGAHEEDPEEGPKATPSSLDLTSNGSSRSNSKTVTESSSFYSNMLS
Procedure, shortened: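 Isolated guinea pig ileum preparation; NK1 antagonism expressed as a K_B value.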

[2] = Effective bladder capacity increasing effect of compound (0.3 mg/kg i.v.) expressed as the ratio of increase in effective bladder capacity compared to saline treated animals in vivo; format: functional, Cavia porcellus; conditions: in the assay text read “compared with the predrug values” for “compared to saline treated animals”
Procedure, shortened: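 Spinalized guinea pigs given test agent iv at 0.3 mg/kg. Effective bladder capacity was the volume of saline injected into the bladder. The result is the ratio of the increase in effective bladder capacity relative to each animal's predrug value.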

Structure (SMILES)	Remaining ratio (Rattus norvegicus) [%]	Kb [1] [nM]	Effect [2] [%]
O=C1c2c(-c3ccccc3Cl)cc(N3CCC(N4CCCC4)CC3)nc2OCCCN1Cc1cc(C(F)(F)F)cc(C(F)(F)F)c1	89	0.207	–
O=C1c2c(cc(N3CCOCC3)nc2-c2ccccc2)OCCCN1Cc1cc(C(F)(F)F)cc(C(F)(F)F)c1	100	2.63	–
Cc1ccc(-c2c3n(c(=O)c4ncccc24)CC[C@@H](C)CN(Cc2cc(C(F)(F)F)cc(C(F)(F)F)c2)C3=O)cc1	–	–	12
O=C1c2c(-c3ccccc3)cc(N3CCCC3)nc2OCCCN1Cc1cc(C(F)(F)F)cc(C(F)(F)F)c1	71	13.8	–
O=C1c2c(-c3ccccc3)cc(N3CCCCC3)nc2OCCCN1Cc1cc(C(F)(F)F)cc(C(F)(F)F)c1	70	13.2	–
Cc1ccccc1-c1cc(N2CCC(N3CCCC3)CC2)nc2c1C(=O)N(Cc1cc(C(F)(F)F)cc(C(F)(F)F)c1)CCCO2	100	0.21	24.2
O=C1c2c(-c3ccccc3)cc(N3CCOCC3)nc2OCCCN1Cc1cc(C(F)(F)F)cc(C(F)(F)F)c1	100	2.57	–
O=C1c2c(ccnc2-c2ccccc2)OCCCN1Cc1cc(C(F)(F)F)cc(C(F)(F)F)c1	100	69.2	–
O=C1c2c(-c3ccccc3)cc(N3CCC(N4CCCCC4)CC3)nc2OCCCN1Cc1cc(C(F)(F)F)cc(C(F)(F)F)c1	100	2.34	–
COc1cc(N2CCOCC2)nc(-c2ccccc2)c1C(=O)N(C)Cc1cc(C(F)(F)F)cc(C(F)(F)F)c1	100	26.3	–
CN(Cc1cc(C(F)(F)F)cc(C(F)(F)F)c1)C(=O)c1cccnc1-c1ccccc1	70	151	–
CN(Cc1cc(C(F)(F)F)cc(C(F)(F)F)c1)C(=O)c1ccc(N2CCOCC2)nc1-c1ccccc1	100	129	–
FC(F)(F)c1cc(COc2cccnc2-c2ccccc2)cc(C(F)(F)F)c1	9	25.7	–
O=C1c2c(-c3ccccc3)cc(N3CCC(N4CCCC4)CC3)nc2OCCCN1Cc1cc(C(F)(F)F)cc(C(F)(F)F)c1	86	0.224	–
CN1CCN(c2cc(-c3ccccc3)c3c(n2)OCCCN(Cc2cc(C(F)(F)F)cc(C(F)(F)F)c2)C3=O)CC1	100	1.16	–
Cc1ccccc1-c1nc(N2CCC(N3CCCC3)CC2)cc2c1C(=O)N(Cc1cc(C(F)(F)F)cc(C(F)(F)F)c1)CCCO2	100	–	3.97
O=C1c2c(-c3ccccc3F)cc(N3CCC(N4CCCC4)CC3)nc2OCCCN1Cc1cc(C(F)(F)F)cc(C(F)(F)F)c1	100	0.382	–
